Source: ChEMBL document CHEMBL1152607, “Tetraiodobenzimidazoles are potent inhibitors of protein kinase CK2” (Bioorg Med Chem, 2009)
Calls of active or inactive are those of the source. The calls are words filed in the database; no cut-off is given here.

Target: not listed separately
Test: Inhibition of rat liver Casein kinase 2
Procedure, shortened: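 Ki from Lineweaver–Burk plots: peptide fixed, ATP increasing, with or without several inhibitor concentrations. Alternatively derived from IC50 via the Cheng–Prusoff relationship.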

| Ki [nM] | SMILES |
| --- | --- |
| 590 | Clc1c(I)c(Cl)c2nc[nH]c2c1I |
| 200 | FC(F)(F)C(F)(F)c1nc2c(Br)c(Br)c(Br)c(Br)c2[nH]1 |
| 1910 | CNC(=O)Cn1cnc2c(Br)c(Br)c(Br)c(Br)c21 |
| 140 | OCCNc1nc2c(Br)c(Br)c(Br)c(Br)c2[nH]1 |
| 1450 | NC(=O)Cn1cnc2c(Br)c(Br)c(Br)c(Br)c21 |
| 1510 | NNC(=O)Cn1cnc2c(Br)c(Br)c(Br)c(Br)c21 |
| 100 | Brc1c(I)c(I)c2[nH]cnc2c1I |
| 200 | S=c1[nH]c2c(Br)c(Br)c(Br)c(Br)c2[nH]1 |
| 250 | Clc1nc2c(Br)c(Br)c(Br)c(Br)c2[nH]1 |
| 27 | OCCNc1nc2c(I)c(I)c(I)c(I)c2[nH]1 |
| 50 | O=c1[nH]c2c(I)c(I)c(I)c(I)c2[nH]1 |
| 330 | Cc1nc2c(I)c(Cl)c(Cl)c(I)c2[nH]1 |
| 19 | CCc1nc2c(I)c(I)c(I)c(I)c2[nH]1 |

The next lines start with the compound.

| SMILES | Ki [nM] |
| --- | --- |
| NNC(=O)Cn1cnc2c(I)c(I)c(I)c(I)c21 | 160 |
| Clc1nc2c(I)c(I)c(I)c(I)c2[nH]1 | 120 |
| Cc1nc2c(I)c(I)c(I)c(I)c2[nH]1 | 24 |
| NC(=O)Cn1cnc2c(I)c(I)c(I)c(I)c21 | 130 |
| Brc1nc2c(I)c(I)c(I)c(I)c2[nH]1 | 90 |
| Clc1c(Cl)c(I)c2[nH]cnc2c1I | 460 |
| CNC(=O)Cn1cnc2c(I)c(I)c(I)c(I)c21 | 180 |
| Brc1c(Br)c(Br)c2[nH]cnc2c1Br | 300 |
| O=C(O)Cn1cnc2c(Br)c(Br)c(Br)c(Br)c21 | 1340 |
| O=C(O)Cn1cnc2c(I)c(I)c(I)c(I)c21 | 140 |
| FC(F)(F)C(F)(F)c1nc2c(I)c(I)c(I)c(I)c2[nH]1 | 70 |
| FC(F)(F)c1nc2c(Br)c(Br)c(Br)c(Br)c2[nH]1 | 370 |
| O=c1[nH]c2c(Br)c(Br)c(Br)c(Br)c2[nH]1 | 180 |
| Brc1nc2c(Br)c(Br)c(Br)c(Br)c2[nH]1 | 370 |
| Clc1c(I)c(I)c2[nH]cnc2c1I | 160 |
| FC(F)(F)c1nc2c(I)c(I)c(I)c(I)c2[nH]1 | 120 |
| O=C(O)CSc1nc2c(Br)c(Br)c(Br)c(Br)c2[nH]1 | 120 |
| Brc1c(I)c(Br)c2nc[nH]c2c1I | 75 |
| O=C(O)CSc1nc2c(I)c(I)c(I)c(I)c2[nH]1 | 54 |
| S=c1[nH]c2c(I)c(I)c(I)c(I)c2[nH]1 | 50 |
| Ic1c(I)c(I)c2[nH]cnc2c1I | 23 |

Target: not listed separately
Test: (§1) Noncompetitive inhibition of rat liver Casein kinase 2 using 80 uM ATP and increasing phosphoacceptor substrate by Lineweaver-Burke plot

| Ki [nM] | SMILES |
| --- | --- |
| 21000 | Clc1c(Cl)c(Cl)c2[nH]cnc2c1Cl |

Organism: Rattus norvegicus
Test: as §1

| Activity | SMILES |
| --- | --- |
| Active | Ic1c(I)c(I)c2[nH]cnc2c1I |
